In the library only some 1.5% were active in any assay of this set; here they are far more common.
FLuc act counter: FLuc activators, initial screening, artefact control for FLuc-dependent activation tests, biochemical, ATPlite luminescence. AID 1027, 2008. ATPlite luciferase biochemical, 10 min; 0 = ATP-free wells, 1 = DMSO control. 200,000 tested, under 10 active. activation factor at 10 µM. Luciferin 4-monooxygenase (Photinus pyralis), P08659;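 active means luciferase activation factor, scaled between plate controls, of at least 2 with compound at 10 µM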
Target sequence (P08659 whole entry, looked up): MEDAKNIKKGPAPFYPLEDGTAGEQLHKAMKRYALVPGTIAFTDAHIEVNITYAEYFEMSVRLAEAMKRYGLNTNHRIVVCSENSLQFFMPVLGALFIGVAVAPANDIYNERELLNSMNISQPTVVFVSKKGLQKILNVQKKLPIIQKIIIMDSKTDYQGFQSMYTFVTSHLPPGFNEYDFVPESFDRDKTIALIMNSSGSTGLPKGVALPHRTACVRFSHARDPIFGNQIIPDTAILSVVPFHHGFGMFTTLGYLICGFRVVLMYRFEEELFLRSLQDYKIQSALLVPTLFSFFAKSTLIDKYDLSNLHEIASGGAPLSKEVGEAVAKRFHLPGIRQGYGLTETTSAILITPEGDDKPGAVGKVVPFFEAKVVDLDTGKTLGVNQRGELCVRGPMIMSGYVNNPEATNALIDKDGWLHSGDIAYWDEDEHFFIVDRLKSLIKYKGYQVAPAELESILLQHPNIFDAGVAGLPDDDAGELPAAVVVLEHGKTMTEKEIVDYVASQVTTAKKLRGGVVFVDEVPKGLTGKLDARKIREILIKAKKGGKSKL
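Assay system – cell-free luciferase reagent · Medium – PBS-based ATP solution · Dosing – test compounds dosed from 2 mM stocks in 100% DMSO · Timing – 10 min, room temperature · Technique – light output (luminescence) · Measure – luminescence gain marking luciferase activators · Controls – No-ATP low control, compound-free enzyme-plus-ATP high control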
C8 TRAIL sens: viability loss with TRAIL in NB7+C8 cells, primary screen, TRAIL sensitizer project, cell-based, ATPlite luminescence | inhibition (viability loss, TRAIL sensitization), % at 10 µM | 360,000 tested, 1% active;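 active means compounds causing at least 50% loss of cell viability in the single-dose screen, relative to plate controls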
FLuc inh counter: firefly luciferase enzyme inhibitors, primary screen, artefact control for luciferase-based inhibitor screens, biochemical, luminescence, ATPLite | Luciferin 4-monooxygenase (Photinus pyralis), P08659 | 10 min | inhibition, % at 10 µM | 200,000 tested, 1.5% active;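 active means inhibition above about 50% when tested at 10 µM, limit read from the data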
PPC-1+TRAIL kill: compounds killing PPC-1 cancer cells with TRAIL present, primary screen, TRAIL potentiator project, ATPLite luminescence, uHTS; PPC-1 cells + TRAIL, ATPLite viability luminescence; cell killing (% activity), % at 4 µM or 5 µM; 220,000 tested, 0.41% active; AID 1443, 2008;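 active means cell killing above 50% in the first pass at 4 µM, then a duplicate retest at 5 µM averaging 50% or more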;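 further: plate controls were cells with TRAIL plus DMSO for no effect and medium-only wells lacking cells for full effect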
* hit, by the source's call; x = not tested or not shown.

SMILES | FLuc act counter | C8 TRAIL sens | FLuc inh counter | PPC-1+TRAIL kill
CCCN1CCC(=O)N(CCO)CC1 | x | 8 | x | x
Cc1ccccc1N(Cc1cc(=O)[nH]c2ccccc12)C(=O)CCl | x | 12 | x | x
COc1ccc(S(=O)(=O)N2CCC(C(=O)N[C@@H](C)C(=O)NCc3cccnc3)CC2)cc1 | x | -1 | x | x
Cc1nc2ccc(-c3nc4cc(N)ccc4o3)cc2[nH]1 | 0.2 | 60* | 78* | 43
CCc1nnc(NC(=O)C2CCCN(S(=O)(=O)c3ccc(OC)cc3)C2)s1 (configuration not stated) | 1.1 | -14 | -7 | x
CN1CCN(c2ccc(NC(=O)c3ccc([N+](=O)[O-])o3)cc2Cl)CC1 | x | 43 | x | x
O=C(Nc1ccc(OCC(F)(F)C(F)F)c(C(F)(F)F)c1)c1ccc(Cl)cc1 | x | 77* | x | x
COc1ccc(C(C)(O)c2nc(-c3ccc(Cl)cc3)cs2)cc1 (configuration not stated) | x | 26 | x | x
Cc1cccc(NC(=O)c2ccc(OC3CSC3)cc2)c1 | 0.2 | 36 | 80* | 47
O=C1c2ccccc2CN1c1ccccc1 | x | 15 | x | x
CCNC(=O)OCCC12CC3CC(CC(C3)C1)C2 | 1 | 0 | 0 | 21
Cc1cccc(C)c1-n1nnnc1C1(C)CCC(=O)N1CCc1ccc(O)cc1 (configuration not stated) | x | 2 | x | x
Cc1cccc(C)c1-n1c(C)cc(/C=N\Nc2ccc([N+](=O)[O-])cn2)c1C | 1 | 8 | 2 | 23
CCOc1ccc(-c2nnc(N)s2)cc1 | 0.4 | 25 | 58* | 33
CC(=O)C[C@@H](O)CC(=O)[C@@H]1OC(=O)[C@@H](C)C/C=C\Cc2ccccc21 | x | -11 | x | x
Cc1[nH]c2ccccc2c1-c1nc2ccccc2[nH]c1=O | x | 0 | x | x
Cc1ccc(C(=O)NCCc2csc(-c3cccnc3)n2)cc1 | 0.3 | 43 | 68* | 38
O=C(Nc1cccc(O)c1)C(=O)Nc1ccccn1 | 0.2 | 71* | 84* | 42
O=C(NNC1=NS(=O)(=O)c2ccccc21)c1ccc(Cl)cc1 | 0.2 | 47 | 84* | 49
O=C(c1ccc2c(c1)OCCO2)N1CCN(c2ccc([N+](=O)[O-])cc2)CC1 | 1.1 | x | -5 | -9
CC1CN(C/C(=N\O)C23CC4CC(CC(C4)C2)C3)CC(C)O1 (configuration not stated) | x | 10 | x | x
COc1ccc(CN2CCCC(C(=O)c3ccc4c(c3)OCO4)C2)c(F)c1 (configuration not stated) | x | 5 | x | x
Cc1ccc(-n2nnc3c(SCC(=O)NCC4CCCO4)ncnc32)cc1 (configuration not stated) | 0.4 | -2 | 55* | -10
CCNC(=O)COC(=O)c1cc(C)n(-c2ccccc2)c1C | 0.9 | 5 | 6 | 12
Cc1ccc2c(Cl)c(C(=O)Nc3cccnc3)sc2c1 | 0.3 | 32 | 66* | 31
SMILES | FLuc act counter | C8 TRAIL sens | FLuc inh counter | PPC-1+TRAIL kill
CC(C)(C)/C(O)=C/c1nc2ccccc2[nH]c1=O | 1 | -2 | 3 | -20
CN(C)c1cccc(C(=O)N/N=C/c2ccoc2)c1 | x | 37 | x | x
CN(C)CC[n+]1ccc(C(=O)c2ccccc2)cc1 | x | -7 | x | x
COC(=O)c1cc(NC(=O)/C=C/c2ccc3c(c2)OCO3)cc(C(=O)OC)c1 | 1.1 | -3 | -5 | 14
CCOc1ccc(/C=C2\CCc3ccccc3C2=O)cc1 | x | 77* | x | 35
Oc1ccc(-c2nc3ccccc3s2)cc1 | x | 62* | x | 32
O=C(Nc1nc2ccccc2s1)c1ccc(F)cc1 | 0.4 | 46 | 64* | 28
OC(c1ccccc1)(c1ccccc1)C1CCN(CCCOc2ccc3c(c2)CCCC3)CC1 | x | 66* | x | x
O=C(Nc1c(S(=O)(=O)c2ccc(Cl)cc2)csc1Br)c1ccccc1Cl | x | -3 | x | 4
CCn1cc([N+](=O)[O-])c(C(=O)Nc2ccc3c(c2)OCCO3)n1 | 0.4 | 28 | 56* | 22
CC(=O)c1cccc(NC(=O)c2ccc(OC3CSC3)cc2)c1 | 0.8 | 5 | 23 | x
COCC1CCN(C(=O)c2ccc3oc(C(C)C)nc3c2)C1 (configuration not stated) | x | -16 | x | x
C#CCOCCOCCOCCNc1nc(N2CCN(C(=O)CCCCCCCCCCNC(=O)[C@H](CCCCN)n3cc(C[C@@H](C)CC)nn3)CC2)nc(N2CCN(C(=O)CCCCCCCCCCNC(=O)[C@@H]([C@H](C)O)n3cc(C)nn3)CC2)n1 | x | 96* | x | x
O=C(O)CSc1c(Cl)c(=O)oc2ccc(Cl)cc12 | x | 7 | x | x
CN(c1ccc(C(=O)Nc2ccc3c(c2)OCCO3)cc1)S(C)(=O)=O | 0.4 | 42 | 56* | 36
Cc1ccccc1-n1c(SCC(=O)N2CCN(c3ccccn3)CC2)nnc1N1CCOCC1 | x | -10 | x | x
COc1ccc(C(=O)OCC(=O)c2ccco2)cc1[N+](=O)[O-] | x | -15 | x | x
COCCNC(=O)/C(C#N)=C/c1cc(C)n(C2CCCCC2)c1C | 0.3 | 49 | 72* | 43

High-throughput results as filed in PubChem BioAssay.
